Test results: ChEMBL document CHEMBL3352533, “Multi-dimensional target profiling of N,4-diaryl-1,3-thiazole-2-amines as potent inhibitors of eicosanoid metabolism” (Eur J Med Chem, 2014)

Experiments:
[1] = molecular target: Prostaglandin G/H synthase 1 (Homo sapiens) (UniProt P23219); assay: Inhibition of COX1 in human platelets using arachidonic acid as substrate assessed as residual activity at 50 uM preincubated for 15 mins before substrate addition measured after 10 mins
Summary of the method: (§1)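 Freshly isolated human platelets (10^8 in 1 ml PBS pH 7.4 with 1 mg/ml glucose and 1 mM CaCl2) preincubated with compound or DMSO 15 min at 37 °C, then 10 µM AA added; 10 min at 37 °C, stopped with ice-cold methanol. HPLC: 12-H(P)ETE for 12-LO, 12-HHT for COX-1; percent of DMSO control, n ≥ 3, mean ± S.E.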

[2] = Cytotoxicity against human U937 cells at 30 uM after 48 hrs by LDH assay; assay type: cell-based; conditions: u-937, 48 h
Summary of the method: (§2)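 U937 cells (DSMZ; RPMI, 10% FCS, 37 °C, 5% CO2) seeded at 1.5 × 10^4 cells/well, exposed to test agent or DMSO vehicle for 48 h. Supernatant collected after centrifugation; LDH release quantified by kit, expressed relative to detergent-lysed maximum (100%). Three experiments, mean ± S.E.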

[3] = molecular target: T1, Prostaglandin G/H synthase 2 (Homo sapiens) (UniProt P35354); assay: Inhibition of COX2-mediated PGE2 formation in IL1beta/TNFalpha-stimulated human HeLa cells using arachidonic acid as substrate assessed as residual activity at 50 uM measured after 30 mins by ELISA; assay type: cell-based
T1 sequence (whole entry): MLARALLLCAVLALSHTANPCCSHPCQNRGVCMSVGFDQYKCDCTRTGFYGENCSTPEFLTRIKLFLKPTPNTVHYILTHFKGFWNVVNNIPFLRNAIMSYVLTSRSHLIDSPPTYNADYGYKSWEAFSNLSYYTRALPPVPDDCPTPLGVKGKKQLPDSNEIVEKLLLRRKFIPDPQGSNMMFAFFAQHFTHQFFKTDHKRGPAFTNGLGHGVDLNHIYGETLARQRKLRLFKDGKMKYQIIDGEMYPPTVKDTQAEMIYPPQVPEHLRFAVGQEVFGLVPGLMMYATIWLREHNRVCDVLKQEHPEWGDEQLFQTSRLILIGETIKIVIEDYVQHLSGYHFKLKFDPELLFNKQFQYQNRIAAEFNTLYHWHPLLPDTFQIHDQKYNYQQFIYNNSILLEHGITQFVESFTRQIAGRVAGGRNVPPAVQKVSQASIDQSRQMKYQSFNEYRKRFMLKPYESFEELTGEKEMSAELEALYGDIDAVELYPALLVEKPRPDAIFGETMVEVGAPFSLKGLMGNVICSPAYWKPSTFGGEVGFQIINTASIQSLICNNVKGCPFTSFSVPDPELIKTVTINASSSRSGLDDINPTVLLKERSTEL
Summary of the method: (§3)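 HeLa cells (3 × 10^4/well) grown 24 h, then induced with 1 ng/ml IL1β and 5 ng/ml TNFα for 24 h; washed three times with PBS containing fatty-acid-free BSA 1 mg/ml. Medium with cytokines plus compound or DMSO for 30 min, stopped on ice; supernatant PGE2 by ELISA, percent of DMSO control. Three experiments, mean ± S.E.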

[4] = molecular target: T2, Polyunsaturated fatty acid lipoxygenase ALOX12 (Homo sapiens) (UniProt P18054); assay: Inhibition of 12-LO-mediated 12-HPETE formation in human platelets using arachidonic acid as substrate assessed as residual activity at 50 uM preincubated for 15 mins before substrate addition measured after 10 mins; summary of the method: as §1
T2 sequence (whole entry): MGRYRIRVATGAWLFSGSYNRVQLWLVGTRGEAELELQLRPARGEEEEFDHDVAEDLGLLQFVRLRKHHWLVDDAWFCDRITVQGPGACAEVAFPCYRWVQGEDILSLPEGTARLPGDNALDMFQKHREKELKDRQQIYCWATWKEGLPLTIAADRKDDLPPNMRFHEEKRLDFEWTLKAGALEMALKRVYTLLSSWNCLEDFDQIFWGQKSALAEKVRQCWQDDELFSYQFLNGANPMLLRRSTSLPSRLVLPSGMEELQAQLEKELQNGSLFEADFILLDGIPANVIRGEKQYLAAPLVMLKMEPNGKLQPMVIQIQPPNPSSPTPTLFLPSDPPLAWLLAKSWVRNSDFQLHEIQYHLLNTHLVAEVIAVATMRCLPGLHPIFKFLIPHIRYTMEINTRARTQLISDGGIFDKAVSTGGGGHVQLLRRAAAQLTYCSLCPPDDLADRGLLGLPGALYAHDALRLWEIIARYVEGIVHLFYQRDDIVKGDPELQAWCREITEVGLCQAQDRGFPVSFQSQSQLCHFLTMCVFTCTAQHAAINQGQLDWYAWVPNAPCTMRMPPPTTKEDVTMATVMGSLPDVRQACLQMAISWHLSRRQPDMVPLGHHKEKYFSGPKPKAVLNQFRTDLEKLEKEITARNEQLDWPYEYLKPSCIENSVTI

[5] = molecular target: T3, Polyunsaturated fatty acid lipoxygenase ALOX15 (Homo sapiens) (UniProt P16050); assay: Inhibition of 15-LO1-mediated 15-HPETE formation in human eosinophil using arachidonic acid as substrate assessed as residual activity at 50 uM preincubated for 15 mins before substrate addition measured after 10 mins
T3 sequence (whole entry): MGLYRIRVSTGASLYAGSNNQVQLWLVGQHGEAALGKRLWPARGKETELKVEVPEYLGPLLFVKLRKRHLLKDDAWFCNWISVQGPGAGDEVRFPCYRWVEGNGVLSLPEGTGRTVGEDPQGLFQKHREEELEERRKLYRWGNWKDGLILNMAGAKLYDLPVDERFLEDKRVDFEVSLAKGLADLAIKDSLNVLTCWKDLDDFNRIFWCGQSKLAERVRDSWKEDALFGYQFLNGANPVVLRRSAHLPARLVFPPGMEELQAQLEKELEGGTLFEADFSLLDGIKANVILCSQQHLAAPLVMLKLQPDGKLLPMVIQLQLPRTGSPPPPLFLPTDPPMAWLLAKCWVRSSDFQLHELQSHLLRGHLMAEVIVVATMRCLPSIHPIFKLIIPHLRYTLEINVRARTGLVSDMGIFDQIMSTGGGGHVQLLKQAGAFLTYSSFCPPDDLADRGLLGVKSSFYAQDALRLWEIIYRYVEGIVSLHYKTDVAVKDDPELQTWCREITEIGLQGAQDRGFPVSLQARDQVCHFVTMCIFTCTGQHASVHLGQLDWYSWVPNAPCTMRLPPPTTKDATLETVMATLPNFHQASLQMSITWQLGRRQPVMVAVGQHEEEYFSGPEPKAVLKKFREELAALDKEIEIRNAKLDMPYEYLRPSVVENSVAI
Summary of the method: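 Freshly isolated human PMNL (5 × 10^6/ml PBS-glucose, 1 mM CaCl2), with 15-LO1 from contaminating eosinophils, preincubated with compound 15 min at 37 °C; stimulated with 2.5 µM A23187 plus 20 µM AA for 10 min at 37 °C, methanol stop. 15-H(P)ETE peak quantified by HPLC as percent of DMSO control; n ≥ 3, mean ± S.E.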

[6] = molecular target: T1, Prostaglandin G/H synthase 2 (Homo sapiens); assay: Inhibition of COX2-mediated PGE2 formation in IL1beta/TNFalpha-stimulated human HeLa cells using arachidonic acid as substrate assessed as residual activity at 10 uM measured after 30 mins by ELISA; assay type: cell-based; summary of the method: as §3
[7] = molecular target: Prostaglandin G/H synthase 1 (Homo sapiens) (UniProt P23219); assay: Inhibition of COX1 in human platelets using arachidonic acid as substrate assessed as residual activity at 10 uM preincubated for 15 mins before substrate addition measured after 10 mins; summary of the method: as §1
[8] = Cytotoxicity against human U937 cells at 100 uM after 48 hrs by LDH assay; assay type: cell-based; conditions: u-937, 48 h; summary of the method: as §2

Sequence of Prostaglandin G/H synthase 1 (Homo sapiens) (P23219 whole entry): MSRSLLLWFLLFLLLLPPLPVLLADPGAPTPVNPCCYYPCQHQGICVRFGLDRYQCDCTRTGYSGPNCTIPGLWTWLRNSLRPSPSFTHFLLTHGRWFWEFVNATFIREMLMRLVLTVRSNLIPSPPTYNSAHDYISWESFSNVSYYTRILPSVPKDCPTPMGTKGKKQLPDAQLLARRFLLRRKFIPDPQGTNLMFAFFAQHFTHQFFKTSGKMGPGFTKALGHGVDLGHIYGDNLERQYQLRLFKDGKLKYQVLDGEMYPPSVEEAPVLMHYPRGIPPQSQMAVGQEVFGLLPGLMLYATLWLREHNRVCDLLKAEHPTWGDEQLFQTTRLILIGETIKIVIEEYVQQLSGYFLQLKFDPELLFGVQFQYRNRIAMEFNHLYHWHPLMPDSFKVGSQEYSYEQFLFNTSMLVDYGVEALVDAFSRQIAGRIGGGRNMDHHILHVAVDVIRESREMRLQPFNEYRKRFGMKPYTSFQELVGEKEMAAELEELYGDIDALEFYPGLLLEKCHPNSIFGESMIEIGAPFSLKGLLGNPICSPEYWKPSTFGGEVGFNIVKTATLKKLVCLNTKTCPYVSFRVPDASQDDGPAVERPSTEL

| SMILES | Activity [1] | Activity [2] | Activity [3] | Activity [4] | Activity [5] | Activity [6] | Activity [7] | Activity [8] |
| --- | --- | --- | --- | --- | --- | --- | --- | --- |
| Cc1ccc(-c2csc(Nc3ccc(O)cc3)n2)cc1 | 18.5% | 14% | 3.4% | > 70% | 44.6% | – | – | – |
| Oc1ccccc1Nc1nc(-c2ccc(Cl)cc2)cs1 | – | 0.9% | – | > 70% | > 70% | 9.1% | 67.4% | – |
| CC(=O)c1cccc(Nc2nc(-c3ccc(Cl)cc3)cs2)c1 | 38.7% | – | 59.9% | > 70% | > 70% | – | – | – |
| Oc1cccc(Nc2nc(-c3ccc(Cl)cc3)cs2)c1 | 19.5% | – | 2.7% | > 70% | 57% | – | – | – |
| Nc1ccc(-c2csc(Nc3ccc(O)cc3)n2)cc1 | 26.7% | – | 3.3% | > 70% | > 70% | – | – | – |
| FC(F)(F)c1ccc(Nc2nc(-c3ccc(Cl)cc3)cs2)cc1 | 2.7% | – | > 70% | > 70% | > 70% | – | – | – |
| Clc1ccc(-c2csc(Nc3ccccc3)n2)cc1 | 7.7% | – | 5% | > 70% | > 70% | – | – | – |
| OC(c1ccc(Nc2nc(-c3ccc(Cl)cc3)cs2)cc1)(C(F)(F)F)C(F)(F)F | 2.6% | 21.7% | 42.9% | > 70% | > 70% | – | – | – |
| CC(=O)c1ccc(Nc2nc(-c3ccc(F)cc3)cs2)cc1 | 56.1% | – | 9.1% | > 70% | > 70% | – | – | – |
| Oc1ccc(Nc2nc(-c3ccc(Cl)c(Cl)c3)cs2)cc1 | – | – | – | 32.6% | > 70% | 15.1% | 69.4% | – |
| Oc1ccc(-c2csc(Nc3ccc(F)cc3)n2)cc1 | 2.1% | – | 2.1% | 4.2% | 53.7% | – | – | – |
| COc1ccc(Nc2nc(-c3ccc(Cl)cc3)cs2)cc1 | 25.6% | 1.6% | 3.7% | > 70% | > 70% | – | – | – |
| Oc1ccc(Nc2nc(-c3ccccc3)cs2)cc1 | 16.2% | 5.5% | 3.1% | 34.9% | 13% | – | – | – |
| Oc1ccc(-c2csc(Nc3ccc(Cl)cc3)n2)cc1 | 3.5% | 1.4% | 2.1% | > 70% | 43.1% | – | – | – |
| Oc1ccc(Nc2nc(-c3ccc(Cl)cc3)cs2)cc1 | 28.6% | 17.5% | 4.1% | > 70% | > 70% | – | – | – |
| COc1ccc(Nc2nc(-c3ccc(Cl)cc3)cs2)c(OC)c1 | > 70% | – | 18.4% | > 70% | > 70% | – | – | – |

| SMILES | Activity [1] | Activity [2] | Activity [3] | Activity [4] | Activity [5] | Activity [6] | Activity [7] | Activity [8] |
| --- | --- | --- | --- | --- | --- | --- | --- | --- |
| COc1ccc(Nc2nc(-c3ccc(Cl)cc3)cs2)cc1OC | – | – | 8.6% | > 70% | > 70% | – | – | – |
| CCCCCC(O)c1cccc(OCc2ccc3ccccc3n2)c1 (stereo not given) [REV-5901] | – | – | – | – | – | – | – | 28.3% |
| COc1ccccc1Nc1nc(-c2ccc(Cl)cc2)cs1 | 55.8% | – | 5.3% | > 70% | > 70% | – | – | – |
| COc1ccc(-c2csc(Nc3ccccc3)n2)cc1 | 2% | – | 2.3% | > 70% | 50.3% | – | – | – |
| CCOc1ccc(-c2csc(Nc3ccc(O)cc3)n2)cc1 | 16.6% | – | 2.1% | > 70% | > 70% | – | – | – |
| Clc1ccc(-c2csc(Nc3cc(Cl)cc(Cl)c3)n2)cc1 | 2.3% | – | 30.9% | > 70% | > 70% | – | – | – |
| Clc1ccc(-c2csc(Nc3ccc4c(c3)OCCO4)n2)cc1 | 6% | – | 5.5% | > 70% | > 70% | – | – | – |
| FC(F)(F)c1cc(Nc2nc(-c3ccc(Cl)cc3)cs2)cc(C(F)(F)F)c1 | 13.7% | 18.2% | 45.1% | > 70% | > 70% | – | – | – |
| CC(c1cc2ccccc2s1)N(O)C(N)=O (stereo not given) [ZILEUTON] | – | – | – | – | – | – | – | 1.5% |
| Clc1ccc(-c2csc(Nc3ccc4c(c3)OCO4)n2)cc1 | 3.2% | – | 3.8% | > 70% | > 70% | – | – | – |
| Oc1cccc(Nc2nc(-c3ccccc3)cs2)c1 | 4.1% | – | 2.4% | > 70% | > 70% | – | – | – |
| FC(F)(F)Oc1ccc(Nc2nc(-c3ccc(Cl)cc3)cs2)cc1 | 1.1% | – | 17.8% | > 70% | > 70% | – | – | – |
| Clc1ccc(-c2csc(Nc3ccc(N4CCOCC4)cc3)n2)cc1 | > 70% | – | > 70% | > 70% | > 70% | – | – | – |
| COc1ccc(Nc2nc(-c3ccccc3)cs2)cc1 | 2.3% | – | 3.2% | > 70% | > 70% | – | – | – |
| O=S(=O)(c1ccc(-c2csc(Nc3ccc(Cl)cc3)n2)cc1)N1CCOCC1 | > 70% | – | 39.1% | > 70% | 41.3% | – | – | – |
